ChEMBL document CHEMBL4145692, “Discovery of a Locally and Orally Active CXCL12 Neutraligand (LIT-927) with Anti-inflammatory Effect in a Murine Model of Allergic Airway Hypereosinophilia” (J Med Chem, 2018)
Active and inactive are the calls of the source. The calls are words filed in the database; no cut-off is given here.

Key:
Mus musculus [1] = assay: Inhibition of eosinophil infiltration in Balb/c mouse model of 8 day model of allergic eosinophilic airway inflammation at 300 nmol/kg dosed intranasally 2 hrs before ovalbumin challenge by hemocytometry; format: functional; conditions: inhaled or nasal
In short: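 OVA/alum-sensitized Balb/c mice challenged intranasally with OVA on days 5–7. Compounds at 300 nmol/kg in 10% PBS/Cdx given intranasally 2 h before each challenge. BAL 24 h after the last challenge; eosinophils, neutrophils and lymphocytes counted by hemocytometer and differential cytospin; n=6/group.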

Mus musculus [2] = assay: Inhibition of eosinophil infiltration in Balb/c mouse model of 8 day model of allergic eosinophilic airway inflammation dosed intranasally 2 hrs before ovalbumin challenge by hemocytometry; format: functional, organism-based
In short: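 Same intranasal OVA model with dose-response treatment in PBS/Cdx 10% given 2 h before each challenge. Percent inhibition of BAL eosinophil recruitment; mean ± SEM, n=6/group.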

[3] = target: T1, Stromal cell-derived factor 1 (Homo sapiens, UniProt P48061); assay: Binding affinity to CXCL12 (unknown origin) assessed as changes in tryptophan fluorescence intensity
T1 sequence (P48061 whole entry): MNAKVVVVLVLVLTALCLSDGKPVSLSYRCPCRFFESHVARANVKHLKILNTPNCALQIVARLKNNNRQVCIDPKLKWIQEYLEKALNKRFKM
In short: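 Intrinsic Trp fluorescence of CXCL12 (2 μM in Hepes buffer), excitation 285 nm, emission 340 nm, titrated with increasing compound. Kd obtained by fitting a 1:1 binding quadratic model with chemokine fixed at 2 μM. Mean ± SD of three independent experiments.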

[4] = target: T1, Stromal cell-derived factor 1; assay: Binding affinity to CXCL12 (unknown origin) assessed as inhibition of CXCL12 -induced increase in intracellular calcium level in EGFP-tagged CXCR4 expressing HEK cells at 10 uM; format: cell-based
In short: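 TRIC-r calcium assay, neutraligand protocol. Compound at 10 μM (DMSO control) tested against calcium responses triggered by 5 nM of each chemokine on its receptor line: CXCL12 on EGFP-CXCR4⁺ HEK, CCL17 or CCL22 on EGFP-CCR4⁺ HEK, CCL5 on EGFP-CCR5⁺ HEK, CCL2 on EGFP-CCR2⁺ HEK. Mean ± SD, n=3.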

Mus musculus [5] = assay: Toxicity in Balb/c mouse model of hypereosinophilia assessed as reduction in body weight at 350 umol/kg, ip dosed daily 2 hrs before allergen challenge for 10 days and measured 24 hrs after last dose; format: organism-based; conditions: in vivo
In short: (§1)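 Mice given 10 daily administrations at 350 μmol/kg. Monitored for weight loss and for signs of toxicity, including prostration and bristly hair.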

Mus musculus [6] = assay: Toxicity in Balb/c mouse model of hypereosinophilia assessed as induction of bristly hair at 350 umol/kg, ip dosed daily 2 hrs before allergen challenge for 10 days and measured 24 hrs after last dose; format: organism-based; conditions: in vivo; in short: as §1
Mus musculus [7] = assay: Toxicity in Balb/c mouse model of hypereosinophilia assessed as induction of kidney lesions at 350 umol/kg, ip dosed daily 2 hrs before allergen challenge for […] and measured 24 hrs after last dose by Gomori's trichrome staining based histological analysis; format: organism-based; conditions: in vivo
Mus musculus [8] = assay: Anti-asthma activity in Balb/c mouse model of mouse model of hypereosinophilia assessed as inhibition of eosinophil recruitment at 1400 umol/kg, po dosed intranasally 2 hrs before ovalbumin challenge by hemocytometry; format: functional; conditions: in the assay text read “po dosed” for “po dosed intranasally”
In short: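 OVA-sensitized 9-week-old male Balb/c mice (50 μg OVA on 2 mg alum i.p., days 0–2; intranasal OVA 10 μg, days 5–7). Compound at 1400 μmol/kg in PBS/MC 0.5%/Tween 80 0.05% given by gavage 2 h before each challenge. BAL 24 h after the last challenge; eosinophils counted by hemocytometer and Diff-Quick cytospin (≥400 cells); n=6/group.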

[9] = target: T2, C-C motif chemokine 17 (Homo sapiens) (UniProt Q92583); assay: Binding affinity to CCL17 (unknown origin) assessed as inhibition of CCL17-induced increase in intracellular calcium level in EGFP-tagged CCR4 expressing HEK cells at 10 uM
T2 sequence (whole entry): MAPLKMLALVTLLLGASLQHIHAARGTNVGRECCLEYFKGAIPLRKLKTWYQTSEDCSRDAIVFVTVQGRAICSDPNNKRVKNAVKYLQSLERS

[10] = target: T3, C-C motif chemokine 22 (Homo sapiens) (UniProt O00626); assay: Binding affinity to CCL22 (unknown origin) assessed as inhibition of CCL22-induced increase in intracellular calcium level in EGFP-tagged CCR4 expressing HEK cells at 10 uM
T3 sequence (whole entry): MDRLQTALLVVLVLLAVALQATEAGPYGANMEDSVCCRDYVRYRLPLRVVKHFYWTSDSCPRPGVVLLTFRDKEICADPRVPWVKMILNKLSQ

## COc1cc(-c2cc(-c3ccc(Cl)cc3)nc(=O)[nH]2)ccc1O
Mus musculus [1]
  inhibition in vivo at 0.3 µmol/kg: 48%
Mus musculus [2]
  IC50: 310 nmol/kg
[3]
  Kd: 780 nM
[4]
  inhibition: Active
Mus musculus [5]
  Activity: Non-Toxic
Mus musculus [6]
  Activity: Non-Toxic
Mus musculus [7]
  Activity: Non-Toxic
Mus musculus [8]
  inhibition in vivo at 1400 µmol/kg: 62%
[9]
  inhibition: inactive
[10]
  inhibition: inactive
